aDG glyco up = increases alpha dystroglycan glycosylation; actives 0.22% (n = 360,000); activation, % at 10 µM; Pro5-aDG cells, alpha-DG glycosylation AlphaScreen (IIH6); 0% Pro5, 100% B10-LARGE cell signal;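 active = activation of at least 8% versus controls, or a plate z-score of at least 8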;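 note: Pro5 are CHO cells carrying HIG-tagged alpha-DG that lacks glycosylation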
CHOP UPR activ = activators of apoptotic arm of unfolded protein response (CHOP) | activation, % at 10 µM | AID 449763 | actives 0.34% (n = 330,000) | CHO-CHOP luciferase reporter, UPR activation, luminescence; percent of tunicamycin response over DMSO baseline;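 active = at 10 µM dose, activation of 40% or more, normalized to positive control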
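Dosing – one dose, 10 µM in 0.5% DMSO · System – CHO-CHOP cells, stable luciferase reporter of PERK-eIF2a-CHOP signalling · Input – 500 cells/well · Control set – tunicamycin 10 µg/mL final as positive, DMSO-only wells as negative · Timing – 6 h compound treatment, 37 °C · Measure – % activation vs tunicamycin · Technique – luminescence read with Steady-Glo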
NR3A LBD binder = modulators (binders) of human NR3A ligand-binding domain; NR3A LBD differential scanning fluorimetry, Tm shift; 0% = protein alone, 100% = glycine-bound protein; Tm shift relative to glycine control, % at 25 µM; actives 2.5% (n = 340,000);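 active = melting temperature shift of at least 10% of the positive control shift, at one fixed dose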
CHOP inh = blocks CHOP induction under ER stress; CHO-K1 CHOP-promoter luciferase, tunicamycin-induced, 15-18 h; inhibition, % at 10 µM; actives 3.8% (n = 220,000); AID 2732;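 active = compounds that reduced the stress-induced luciferase reporter signal by more than about 70% of percent inhibition, limit read from the data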
UPR XBP1 act = activators of adaptive arm of unfolded protein response (XBP1). CHO-XBP1 luciferase reporter, IRE1-XBP1 UPR activation, luminescence; percent of tunicamycin response, DMSO as zero. activation, % at 20 µM. actives 0.33% (n = 330,000);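 active = versus positive control, 20 µM dose yields 30% or more activation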
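Signal: luciferase luminescence; Assay system: CHO-XBP1 luciferase reporter cells; Amount: one thousand reporter cells per well; Dosing: 20 µM single concentration, DMSO 1%; Benchmarks: high control tunicamycin 10 µg/mL final, low control DMSO vehicle only; Schedule: 6 h compound exposure at 37 °C, 5% CO2; Evaluation: percent activation relative to tunicamycin reference.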
MPTP block = permeability transition pore inhibition. isolated mouse mitochondria, Ca2+ swelling absorbance, 30 min. inhibition, % at 10 µM. actives 1.4% (n = 360,000);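 active = inhibition of 50% or more, scaled per plate between neutral and stimulator controls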
Numbers stand for hits; 0 = inactive; - = no result given. Most compounds without a hit are left out; they make up all but 5.6% or so of the library.

SMILES | aDG glyco up | CHOP UPR activ | NR3A LBD binder | CHOP inh | UPR XBP1 act | MPTP block
Cc1occc1C(=O)Nc1ccc2c(c1)OCCO2 | 0 | 0 | 0 | 0 | 0 | 0
COc1cc2c3c(c1OC)C(=O)CC3CCCC2 (stereo not given) | 0 | - | - | - | - | 0
O=[N+]([O-])c1cccc(/C=N/N=C\c2ccccc2)c1 | 0 | 0 | 0 | - | 0 | 0
O=C(Nc1ccc([N+](=O)[O-])cc1Cl)c1cccc([N+](=O)[O-])c1 | 0 | - | - | - | - | 0
O=Cc1cn(-c2ccccc2)nc1-c1cccc([N+](=O)[O-])c1 | 0 | - | - | - | - | 0
O=C(CN1CCN(S(=O)(=O)c2ccc(Cl)cc2)CC1)Nc1ccc(N2CCOCC2)cc1 | 0 | 0 | 10 | 0 | 0 | 0
Oc1ccc(/C=N/N(Cc2ccccc2)c2ccccc2)c(O)c1O | 0 | - | 0 | 80 | - | 0
Clc1ccc(N=c2ssnc2Cl)cc1 | 0 | 0 | 14 | 0 | 0 | 0
CCOC(=O)c1c(NC(=O)COc2cccc3c2CCN(C)C3=O)sc2c1CCC2 | 0 | 0 | 0 | 82 | 0 | 0
C[n+]1c(-c2ccccc2)cc2c(=Cc3ccccc3)c3ccccc3n21 | 0 | - | 0 | - | - | 0
Cc1cccc(-c2noc(CCC(=O)N3CCN(c4cc(C)ccc4C)CC3)n2)c1 | 0 | 0 | 17 | - | 0 | 0
CCOC(=O)c1c(C)oc2c1c(C=NCc1ccccn1)c(O)c1ccccc12 | 0 | - | 0 | 82 | - | 0
CCOC(=O)c1c(NC(=O)C(C)NCc2ccco2)sc2c1CCC(C)C2 (stereo not given) | 0 | 0 | 0 | 73 | 0 | 0
O=C(Nc1nccs1)c1cn(-c2ccccc2)nc1-c1ccccc1 | 0 | 0 | 0 | 71 | 0 | 0
Cc1ccc(-n2nc3c(=O)n(CC(=O)NC4CCCCCC4)nc(C)c3c2C)cc1 | 0 | 0 | 0 | - | 0 | 0
COc1cc(C(=O)Oc2cccc(C=O)c2)cc(OC)c1OC | 0 | 0 | 0 | 0 | 0 | 0
Cc1ccc(S(=O)(=O)N2C[C@H]3N(C(=O)OC(C)C)N(C(=O)OC(C)C)C[C@H](OC(=O)Nc4cccs4)[C@@]3(O)C2)cc1 | 0 | - | - | - | - | 0
Cc1cc(NC(=O)/C(C#N)=C/c2ccco2)n(-c2ccccc2)n1 | 0 | 0 | 0 | 0 | 0 | 0
Nc1nc(-c2ccccc2)ns1 | 0 | - | 13 | - | - | 0
Cc1ccc(C(=O)CSc2nnc(-c3c[nH]c4ccccc34)o2)cc1 | 0 | 0 | 0 | 95 | 0 | 0
C[C@H]1CN=C(N(C)C)N1CC1CCC(C(C)(C)C)CC1 (stereo not given in full) | 0 | 0 | 0 | - | 0 | 0
CCOc1cc(C(c2c(C)[nH][nH]c2=O)c2c(C)[nH][nH]c2=O)ccc1OCc1ccc([N+](=O)[O-])cc1 | 0 | 0 | 0 | 0 | 0 | 0
COc1ccc(-c2cc(-c3cc(C)ccc3O)[nH]n2)cc1 | 0 | 0 | 13.8 | 0 | 0 | 0
CC1=Nc2ccccc2/C1=C\c1nc(-c2ccc(C(F)(F)F)cc2)oc1O | 0 | 0 | 27 | 0 | 0 | 0
COc1ccc2[nH]cc(CCNC(=S)NCCc3ccccc3)c2c1 | 0 | 0 | 26.1 | 0 | 0 | 0
SMILES | aDG glyco up | CHOP UPR activ | NR3A LBD binder | CHOP inh | UPR XBP1 act | MPTP block
COc1ccccc1-c1cc(NC=O)c2ncc(-c3ccc(S(C)(=O)=O)cc3)n2c1 | 0 | - | - | - | - | 0
Cc1cc(Cl)ccc1OCCCC(=O)OCC(=O)Nc1cccc(S(N)(=O)=O)c1 | 0 | 0 | 10 | - | 0 | 0
CCOC(=O)c1cc2sc(C)cc2n1CC(=O)Nc1cccc(C)c1C | 0 | 0 | 0 | 74 | 0 | 0
S=C1Nc2ccccc2CS1 | 0 | - | - | - | - | 0
COc1cc(NC(=O)c2ccco2)c(OC)cc1NC(=O)Nc1cccc(Cl)c1 | 0 | 0 | 22.0 | 0 | 0 | 0
O=[N+]([O-])c1ccc(NCCCc2ccccc2)cc1 | 0 | - | - | - | - | 0
CC1CC(C)CN(C(=O)CCC(=O)Nc2nnc(C3CCCCC3)s2)C1 (stereo not given) | 0 | 0 | 0 | - | 0 | 0
COc1ccc(-c2csc(NC(=S)NC(=O)/C=C/c3ccco3)n2)cc1OC | 0 | - | 13 | 95 | - | 0
